Source: ChEMBL document CHEMBL1221204, “Spliceostatin A targets SF3b and inhibits both splicing and nuclear retention of pre-mRNA” (Nat Chem Biol, 2007)
Active and inactive are the calls of the source. No cut-off for these calls is given here.

Columns and labels:
[1] = molecular target: Cyclin-dependent kinase 2 (Homo sapiens) (UniProt P24941); experiment: Induction of CDK2 in HEK293T cells transfected with FLAG-tagged truncated p27 at 190 nM by Western blot analysis; format: cell-based; settings: HEK-293T
How it was run: (§1)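 HEK 293T cells were transfected with pcDNA3.1, FLAG-p27 or FLAG-p27*, or were treated with MeOH, FR901464 (20, 200 nM) or SSA (190 nM). CDK2 was immunoprecipitated and its kinase activity read by autoradiography with histone H1 and (gamma-32P)ATP. Associated proteins were detected by western blotting.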

[2] = molecular target: T1, Splicing factor 3B subunit 3 (Homo sapiens) (UniProt Q15393); experiment: Binding affinity to SAP130 in human HeLa cells assessed as inhibition of beta-actin mRNA splicing at 100 ng/ml after 6 hrs by RT-PCR analysis; format: cell-based
T1 sequence (whole entry): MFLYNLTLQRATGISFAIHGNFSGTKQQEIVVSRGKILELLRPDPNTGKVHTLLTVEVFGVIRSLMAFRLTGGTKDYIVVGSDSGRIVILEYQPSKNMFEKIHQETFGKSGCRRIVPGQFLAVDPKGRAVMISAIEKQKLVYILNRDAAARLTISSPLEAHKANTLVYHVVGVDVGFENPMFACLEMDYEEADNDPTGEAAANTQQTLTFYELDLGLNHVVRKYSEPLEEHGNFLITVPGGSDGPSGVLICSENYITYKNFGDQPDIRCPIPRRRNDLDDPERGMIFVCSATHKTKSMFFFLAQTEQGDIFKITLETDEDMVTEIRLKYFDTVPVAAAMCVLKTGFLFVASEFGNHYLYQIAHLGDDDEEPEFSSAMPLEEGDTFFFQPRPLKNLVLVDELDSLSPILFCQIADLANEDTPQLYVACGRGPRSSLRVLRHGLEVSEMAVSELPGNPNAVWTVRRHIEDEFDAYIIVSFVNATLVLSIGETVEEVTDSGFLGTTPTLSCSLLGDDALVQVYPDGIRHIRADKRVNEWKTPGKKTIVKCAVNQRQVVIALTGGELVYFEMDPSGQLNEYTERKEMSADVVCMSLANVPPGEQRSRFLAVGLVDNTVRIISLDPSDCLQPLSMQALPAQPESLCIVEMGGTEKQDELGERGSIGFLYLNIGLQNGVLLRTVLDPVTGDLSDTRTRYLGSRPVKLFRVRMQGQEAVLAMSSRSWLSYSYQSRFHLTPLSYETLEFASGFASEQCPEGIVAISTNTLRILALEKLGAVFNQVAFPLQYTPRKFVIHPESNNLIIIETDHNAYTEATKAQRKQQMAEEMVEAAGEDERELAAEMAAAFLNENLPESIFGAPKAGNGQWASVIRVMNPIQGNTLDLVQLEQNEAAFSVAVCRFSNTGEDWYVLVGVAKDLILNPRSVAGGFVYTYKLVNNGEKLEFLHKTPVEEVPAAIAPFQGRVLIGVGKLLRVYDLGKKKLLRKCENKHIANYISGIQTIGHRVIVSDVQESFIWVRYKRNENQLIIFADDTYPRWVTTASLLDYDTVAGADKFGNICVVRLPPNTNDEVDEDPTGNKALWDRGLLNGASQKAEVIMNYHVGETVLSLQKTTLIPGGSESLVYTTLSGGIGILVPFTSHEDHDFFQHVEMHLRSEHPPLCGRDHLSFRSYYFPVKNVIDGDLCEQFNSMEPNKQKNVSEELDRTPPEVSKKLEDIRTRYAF
How it was run: (§2)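 HeLa cells treated 6 h with 100 ng ml-1 SSA or methanol. Total RNA isolated with TRIzol and reverse transcribed with M-MLV reverse transcriptase. PCR primers designed to detect intron-containing transcripts.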

HeLa [3] = experiment: Induction of truncated p27 expression in SAP155-targeting siRNA-transfected human HeLa cells; format: functional, cell-based
How it was run: (§3)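 HeLa cells transfected with siRNA against SAP155, SAP145 or SAP130 using DharmaFECT 1. Knockdown and the truncated p27* form detected by western blotting of cell extracts.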

[4] = molecular target: T1, Splicing factor 3B subunit 3 (Homo sapiens); experiment: Binding affinity to SAP130 in human HeLa cells assessed as inhibition of p27 pre-mRNA splicing between exon 1 and exon 2 at […] after 12 hrs by RT-PCR analysis; format: cell-based
[5] = molecular target: Cyclin-dependent kinase 2 (Homo sapiens) (UniProt P24941); experiment: Induction of CDK2 in HEK293T cells transfected with FLAG-tagged p27 at 190 nM by Western blot analysis; format: cell-based; settings: HEK-293T; how it was run: as §1
HeLa [6] = experiment: Induction of subcellular localization of SAP155 in SAP155-targeting siRNA-transfected human HeLa cells after 3 days; format: functional, cell-based
HeLa [7] = experiment: Induction of beta-actin expression in human HeLa cells at 100 ng/ml after 14 hrs by Western blotting; format: functional, cell-based
[8] = molecular target: T1, Splicing factor 3B subunit 3 (Homo sapiens); experiment: Binding affinity to SAP130 in human HeLa cells assessed as inhibition of IkappaBalpha pre-mRNA splicing between exon 1 and exon 4 at […] after 12 hrs by RT-PCR analysis; format: cell-based
[9] = system: SF3B1/SF3B2/SF3B3 (Homo sapiens); experiment: Displacement of Ac-SSA from SF3b SAP155/SAP145/SAP130 complex in human HeLa cells by competition binding assay
[10] = Half life of the compound in culture medium by HPLC analysis; format: physicochemical
[11] = molecular target: T1, Splicing factor 3B subunit 3 (Homo sapiens); experiment: Binding affinity to SAP130 assessed as inhibition of radio labeled beta-globin pre-mRNA splicing after 1 hr by autoradiography
How it was run: (§4)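 32P-labelled, m7G-capped in vitro-transcribed pre-mRNA substrate; beta-globin (exon 1 177 nt, intron 130 nt, exon 2 148 nt) or IgM (exon C3 154 nt, intron 107 nt, exon C4 119 nt). HeLa nuclear extract preincubated with SSA (19, 58, 95, 190 nM) or methanol for 1 h at 4 °C. Splicing then run 90 min at 30 °C in 20 µl. RNA resolved on denaturing urea-PAGE; autoradiography.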

HeLa [12] = experiment: Induction of subcellular localization of SAP145 in SAP145-targeting siRNA-transfected human HeLa cells after 3 days; format: functional, cell-based
[13] = molecular target: T1, Splicing factor 3B subunit 3 (Homo sapiens); experiment: Binding affinity to SAP130 in human HeLa cells assessed as inhibition of beta-tubulin mRNA splicing at 100 ng/ml after 6 hrs by RT-PCR analysis; format: cell-based; how it was run: as §2
[14] = molecular target: T1, Splicing factor 3B subunit 3 (Homo sapiens); experiment: Binding affinity to SAP130 in human HeLa cells assessed as inhibition of p27 pre-mRNA splicing between exon 1 and intron 2 at […] after 12 hrs by RT-PCR analysis; format: cell-based
HeLa [15] = experiment: Induction of truncated p27 expression in SAP130-targeting siRNA-transfected human HeLa cells; format: functional, cell-based; how it was run: as §3
HEK-293T [16] = experiment: Induction of intron translation of HA-tagged truncated p27 gene in HEK293T cells at 100 ng/ml for 14 hrs; format: functional, cell-based; settings: Homo sapiens
How it was run: (§5)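 HEK 293T cells transfected (Lipofectamine 2000) with the p27-int-HA reporter. Correct splicing yields p27-Myc; translated intron yields p27*-HA. Cells treated with or without SSA at 100 ng ml-1 for 14 h. Myc- and HA-tagged products detected by western blotting.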

HeLa [17] = experiment: Induction of beta-tubulin expression in human HeLa cells at 100 ng/ml after 14 hrs by Western blotting; format: functional, cell-based
HeLa [18] = experiment: Induction of truncated p27 expression in SAP145-targeting siRNA-transfected human HeLa cells; format: functional, cell-based; how it was run: as §3
[19] = molecular target: T1, Splicing factor 3B subunit 3 (Homo sapiens); experiment: Binding affinity to SAP130 in human HeLa cells assessed as inhibition of p27 mRNA splicing at 100 ng/ml after 6 hrs by RT-PCR analysis; format: cell-based; how it was run: as §2
[20] = molecular target: T1, Splicing factor 3B subunit 3 (Homo sapiens); experiment: Binding affinity to SAP130 assessed as inhibition of radio labeled IgM pre-mRNA splicing after 1 hr by autoradiography; how it was run: as §4
[21] = molecular target: T1, Splicing factor 3B subunit 3 (Homo sapiens); experiment: Binding affinity to SAP130 in human HeLa cells assessed as inhibition of FLAG-tagged beta globin splicing at 100 ng/ml after 12 hrs by RT-PCR analysis; format: cell-based
HEK-293T [22] = experiment: Induction of intron translation of Myc-tagged p27 gene in HEK293T cells at 100 ng/ml for 14 hrs by Western blotting; format: functional, cell-based; settings: Homo sapiens; how it was run: as §5
HeLa [23] = experiment: Induction of subcellular localization of poly(A) RNA in human HeLa cells at 100 ng/ml after 3 hrs using digoxigenin-labeled oligo-Dt probe; format: functional, cell-based
How it was run: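 HeLa cells treated with SSA (100 ng ml-1, 3 h) or MeOH. Fixed in 3% formaldehyde 15 min; permeabilized with 0.5% Triton X-100 on ice. Hybridized at 42 °C with 3'-digoxigenin oligo-dT in 2× SSC, 20% formamide, 1 mg ml-1 tRNA, 10% dextran sulfate. Washed; detected with anti-digoxigenin then FITC anti-mouse IgG.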

HeLa [24] = experiment: Induction of subcellular localization of SC35 in human HeLa cells at 100 ng/ml after 3 hrs; format: functional, cell-based
How it was run: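 HeLa cells treated with SSA (100 ng ml-1, 3 h) or MeOH. Fixed in 3% formaldehyde, permeabilized with 1% Triton X-100, blocked with 5% FBS-PBS. Stained with anti-SC35 and an Alexa 488 anti-mouse secondary; fluorescence microscopy at 100×.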

HeLa [25] = experiment: Induction of p21 expression in human HeLa cells at 1 uM after 24 hrs by Western blotting; format: functional, cell-based
How it was run: (§6)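 HeLa S3 cells were grown in DMEM with 10% heat-inactivated FBS and treated for 24 h. Cells were sonicated in ice-cold pH 7.5 HEPES IP buffer with protease inhibitors. Extracts were separated by SDS-PAGE, blotted to PVDF and probed with anti-p16, anti-p21 and anti-p27 antibodies, with chemiluminescent detection.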

HeLa [26] = experiment: Induction of p16 expression in human HeLa cells at 1 uM after 24 hrs by Western blotting; format: functional, cell-based; how it was run: as §6
HeLa [27] = experiment: Induction of p27 expression in human HeLa cells at 1 uM after 24 hrs by Western blotting; format: functional, cell-based; how it was run: as §6

CO[C@]1(C)C[C@@]2(CO2)[C@H](O)[C@@H](/C=C/C(C)=C/C[C@@H]2O[C@H](C)[C@H](NC(=O)/C=C\[C@H](C)OC(C)=O)C[C@@H]2C)O1
Activity [1]: inactive
inhibition [2]: Active
Activity (HeLa [3]): Active
Activity [4]: Active
Activity [5]: inactive
Activity (HeLa [6]): Active
Activity (HeLa [7]): Active
Activity [8]: Active
Activity [9]: Active
half-life [10]: 6 min
Activity [11]: Dose-dependent effect
Activity (HeLa [12]): Active
inhibition [13]: Active
Activity [14]: Active
Activity (HeLa [15]): Active
Activity (HEK-293T [16]): Active
Activity (HeLa [17]): Active
Activity (HeLa [18]): Active
inhibition [19]: Active
inhibition [20]: Active
Activity [21]: Active
Activity (HEK-293T [22]): Active
Activity (HeLa [23]): Active
Activity (HeLa [24]): Active

CC(/C=C/C(=O)NO)=C\[C@@H](C)C(=O)c1ccc(N(C)C)cc1
Activity (HeLa [25]): Active
Activity (HeLa [26]): Active
Activity (HeLa [27]): Active
